Laboratory results taken from publication PMC10053980 (ACS infectious diseases, 2023).
Where two headings read alike, the source gives them in different places.

How the values were obtained:
[1] = test system: P. falciparum Dd2 (PfDd2, parent); assay: Asexual blood-stage growth inhibition; type: cell-based; conditions: Plasmodium falciparum
[2] = test system: PfACT^Q116K (S)-SW703-resistant Dd2 clone; assay: Asexual blood-stage EC50; type: cell-based, Plasmodium falciparum; conditions: for EC50: Plasmodium falciparum
Procedure, shortened: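 Cloned resistant parasites were exposed to test compound or KAF156 over a concentration range for 72 h at 37 °C (2% hematocrit, 0.5% parasitemia, 0.5% DMSO). Freeze–thaw was followed by SYBR Green lysis and fluorescence at 485/535 or 528 nm. EC50 was fitted by four-parameter regression. Fold shift is relative to the Dd2 parent. Technical triplicates, at least three independent experiments.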

[3] = test system: PfCARL^L1073I C2 clone beta (Polδ mutant); assay: Asexual blood-stage EC50; type: cell-based, Plasmodium falciparum; conditions: for EC50: Plasmodium falciparum
[4] = test system: PfCARL^L830I (S)-SW703-resistant Dd2 clones; assay: Asexual blood-stage EC50; type: cell-based, Plasmodium falciparum
[5] = test system: PfCARL^S1057T (S)-SW703-resistant Dd2 clones; assay: Asexual blood-stage EC50; type: cell-based, Plasmodium falciparum
[6] = test system: PfCARL^Q821H (S)-SW703-resistant Dd2 clones; assay: Asexual blood-stage EC50; type: cell-based, Plasmodium falciparum
[7] = test system: PfACT^S242* CRISPR mutant; conditions: cited from earlier work
PfCARL L1073Q mutants = conditions: cited from earlier work
PfD10 attB + yDHODH = assay: Asexual blood-stage growth inhibition; type: cell-based, Plasmodium falciparum; conditions: Saccharomyces cerevisiae, read-out: PfD10 attB + yDHODH EC50
Procedure, shortened: (§1)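 Ring-stage parasites (2% hematocrit, 0.5% parasitemia, final DMSO 0.5%) were exposed to a concentration range for 72 h at 37 °C, 5% CO2. Plates were frozen for at least 16 h and thawed, then SYBR Green lysis buffer was added. Fluorescence was read at 485 nm excitation and 535/528 nm emission. DSM265 (0.8–100 nM) served as plate control. EC50 came from four-parameter nonlinear regression, in technical triplicates with at least 3 biological replicates.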

physchem = type: physicochemical; conditions: kinetic from dmso stock
[8] = test system: P. falciparum strain NF54 stage V gametocytes, male gametes; assay: Dual gamete formation assay; type: cell-based, Plasmodium falciparum; conditions: 1 μM, 48 h
PfD10 attB = assay: Asexual blood-stage growth inhibition; type: cell-based; conditions: Plasmodium falciparum, read-out: PfD10 attB EC50
Procedure, shortened: as §1

HepG2 cytotoxicity = type: cell-based; conditions: human, HepG2 cells
Procedure, shortened: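 HepG2 cells (600 per well) in EMEM with 5% heat-inactivated FBS and 2 mM glutamine received test compound and were incubated 72 h at 37 °C, 5% CO2. Viability was read by CellTiter Glo (intracellular ATP). CD437 and methotrexate served as positive controls. Two biological runs, each in technical triplicate.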

Dd2-Polδ (parent) = assay: Asexual blood-stage EC50; type: cell-based; conditions: Plasmodium falciparum, DD2, read-out: (S)-SW703 EC50
Procedure, shortened: as §1

RF12 (PH-1263-C) = assay: [3H]-hypoxanthine incorporation assay, cross-resistance panel; type: cell-based, Plasmodium falciparum
[9] = test system: PfCARL^I1139K (KAF156-selected); assay: [3H]-hypoxanthine incorporation assay, cross-resistance panel; type: cell-based, Plasmodium falciparum; conditions: PfCARL^I1139K relative to parent line Dd2
Procedure, shortened: (§2)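 Cross-resistance was measured by a modified [3H]-hypoxanthine incorporation assay. Fold differences for lab-generated resistant lines are relative to the Dd2 parent. Values are means from two independent experiments.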

[10] = test system: P. falciparum 3D7 (Pf3D7); assay: Asexual blood-stage growth inhibition; type: cell-based; conditions: Plasmodium falciparum, 3D7, 72 h, read-out: Pf3D7 EC50
[11] = test system: P. falciparum strain 3D7A; assay: Two color flow cytometry rate of kill assay; type: cell-based, Plasmodium falciparum; conditions: 0, 24 or 48 h exposure at 10X EC50; compared with chloroquine and artesunate
[12] = test system: P. falciparum strain NF54 stage V gametocytes, female gametes; assay: Dual gamete formation assay; type: cell-based; conditions: Plasmodium falciparum, NF54, read-out: Inhibition of female gamete formation
[13] = test system: PfPI4K^S743T (MMV390048-resistant); assay: [3H]-hypoxanthine incorporation assay, cross-resistance panel; type: cell-based, Plasmodium falciparum
NF54 = assay: as above; type: cell-based; conditions: Plasmodium falciparum, NF54, read-out: (S)-SW703 EC50
7G8 = assay: as above; type: cell-based, Plasmodium falciparum
[14] = test system: PfCytB^I22L (ELQ300-resistant); assay: as above; type: cell-based, Plasmodium falciparum
[15] = test system: PfeEF2^Y186N (DDD107498-resistant); assay: as above; type: cell-based, Plasmodium falciparum
TM90C2B = assay: as above; type: cell-based, Plasmodium falciparum
K1 = assay: as above; type: cell-based, Plasmodium falciparum
Dd2 = assay: as above; type: cell-based, Plasmodium falciparum
[16] = test system: P. berghei liver stage (Pb-Luc sporozoites); assay: Liver stage activity assay; type: cell-based; conditions: Plasmodium berghei, read-out: Liver-stage EC50
[17] = test system: PfDHODH (DSM265-resistant); assay: [3H]-hypoxanthine incorporation assay, cross-resistance panel; type: cell-based, Plasmodium falciparum
Procedure, shortened: as §2

in vitro = in vitro ADME; conditions: human, microsomes
[18] = Flask 4 clone F2, PfACT^Q116K, vs Dd2 parent
[19] = Flask 1 clone B4, PfCARL^L830I, vs Dd2 parent
[20] = Flask 3 clone D11, PfCARL^S1057T, vs Dd2 parent
[21] = Flask 2 clone F3, PfCARL^Q821H, vs Dd2 parent
[22] = Plasmodium falciparum, read-out: (S)-SW703 EC50

SMILES: CC1(C)c2nc(-c3ccc(F)cc3)c(Nc3ccc(F)cc3)n2CCN1C(=O)CN [KAF156, reference compound]
- EC50 ([1]; DD2, read-out: KAF156 EC50): 12 ± 1.7 nM
- KAF156 EC50 fold shift [2, 18]: 1.8 fold
- EC50 ([2]; DD2, read-out: KAF156 EC50): 22 ± 4.5 nM
- EC50 ([3]; read-out: KAF156 EC50): 16 ± 2.7 nM
- KAF156 EC50 fold shift [4, 19]: 1.8 fold
- EC50 ([4]; Plasmodium falciparum, DD2, read-out: KAF156 EC50, Flask 1 clone B4, PfCARL^L830I): 22 ± 3.4 nM
- KAF156 EC50 fold shift [5, 20]: 1.5 fold
- EC50 ([5]; Plasmodium falciparum, DD2, read-out: KAF156 EC50, Flask 3 clone D11, PfCARL^S1057T): 18 ± 1.8 nM
- KAF156 EC50 fold shift [6, 21]: 4.7 fold
- EC50 ([6]; Plasmodium falciparum, DD2, read-out: KAF156 EC50, Flask 2 clone F3, PfCARL^Q821H): 57 ± 6.6 nM
- resistance conferred by PfACT^S242* CRISPR mutant [7]: high-level resistance
- resistance conferred by PfCARL L1073Q (PfCARL L1073Q mutants): did not confer resistance

SMILES: Cc1cccc(C)c1CC1CN(C(=O)[C@@H](N)Cc2ccc(O)cc2)C1 [(S)-SW703, (S)-2-amino-1-(3-(2,6-dimethylbenzyl)azetidin-1-yl)-3-(4-hydroxyphenyl)propan-1-one]
- EC50 (PfD10 attB + yDHODH): 1300 nM
- solubility (physchem; pH 2, simulated gastric fluid): > 34 µg/mL
- solubility (physchem; pH 6.5, aqueous buffer): > 34 µg/mL
- Inhibition of male gamete formation [8]: 18.3%
- EC50 (PfD10 attB): 1500 nM
- CC50 at 72 h (HepG2 cytotoxicity): > 50000 nM
- EC50 (Dd2-Polδ (parent)): 930 ± 110 nM
- EC50 (RF12 (PH-1263-C); [22]): 370 ± 10 nM
- (S)-SW703 EC50 fold shift (RF12 (PH-1263-C); RF12 relative to NF54): 1.1 fold
- EC50 ([1]; DD2, 72 h, read-out: PfDd2 EC50): 810 ± 150 nM
- (S)-SW703 EC50 fold shift [9]: > 16.6 fold
- EC50 [10]: 780 ± 92 nM
- Rate of kill (killing kinetics) [11]: fast-killing mechanism
- (S)-SW703 EC50 fold shift [2, 18]: 2.3 fold
- EC50 ([2]; DD2, read-out: (S)-SW703 EC50): 1900 ± 240 nM
- (S)-SW703 EC50 fold shift ([3]; C2 clone beta, PfCARL^L1073I, vs Dd2-Polδ parent): 9.5 fold
- EC50 ([3]; read-out: (S)-SW703 EC50): 8800 ± 1200 nM
- (S)-SW703 EC50 fold shift [4, 19]: 31 fold
- (S)-SW703 EC50 fold shift ([4]; Flask 1 clone F9, PfCARL^L830I, vs Dd2 parent): 31 fold
- (S)-SW703 EC50 fold shift ([4]; Flask 2 clone C5, PfCARL^L830I, vs Dd2 parent): 32 fold
- (S)-SW703 EC50 fold shift ([4]; Flask 2 clone E8, PfCARL^L830I, vs Dd2 parent): 27 fold
- inhibition at 1 µM [12]: 1.2 ± 1.7%
- (S)-SW703 EC50 fold shift ([13]; PfPI4K^S743T relative to parent line Dd2): 0.97 fold
- EC50 ([13]; {}): 290 ± 42 nM
- EC50 (NF54): 340 ± 36 nM
- (S)-SW703 EC50 fold shift (7G8; 7G8 relative to NF54): 1.2 fold
- EC50 (7G8; [22]): 410 ± 32 nM
- (S)-SW703 EC50 fold shift ([5]; Flask 1 clone G3, PfCARL^S1057T, vs Dd2 parent): 12 fold
- (S)-SW703 EC50 fold shift [5, 20]: 15 fold
- (S)-SW703 EC50 fold shift ([5]; Flask 3 clone G5, PfCARL^S1057T, vs Dd2 parent): 16 fold
- (S)-SW703 EC50 fold shift ([5]; Flask 4 clone D4, PfCARL^S1057T, vs Dd2 parent): 12 fold
- (S)-SW703 EC50 fold shift ([5]; Flask 4 clone G3, PfCARL^S1057T, vs Dd2 parent): 14 fold
- (S)-SW703 EC50 fold shift ([14]; PfCytB^I22L relative to parent line Dd2): 0.75 fold
- EC50 ([14]; {}): 230 ± 46 nM
- (S)-SW703 EC50 fold shift [6, 21]: 52 fold
- (S)-SW703 EC50 fold shift ([6]; Flask 3 clone D7, PfCARL^Q821H, vs Dd2 parent): 60 fold
- (S)-SW703 EC50 fold shift ([15]; PfeEF2^Y186N relative to parent line Dd2): 0.91 fold
- EC50 ([15]; {}): 270 ± 25 nM
- EC50 (TM90C2B; Plasmodium falciparum, TM90C2B, read-out: (S)-SW703 EC50): 370 ± 41 nM
- (S)-SW703 EC50 fold shift (TM90C2B; TM90C2B relative to NF54): 1.1 fold
- (S)-SW703 EC50 fold shift (K1; K1 relative to NF54): 1.0 fold
- EC50 (K1; [22]): 350 ± 39 nM
- (S)-SW703 EC50 fold shift (Dd2; Dd2 relative to NF54): 0.88 fold
- EC50 (Dd2; Plasmodium falciparum, DD2, read-out: (S)-SW703 EC50): 300 ± 31 nM
- EC50 [16]: 570 ± 210 nM
- (S)-SW703 EC50 fold shift ([17]; PfDHODH relative to parent line Dd2): 0.95 fold
- EC50 ([17]; Plasmodium falciparum, DSM265, read-out: (S)-SW703 EC50): 290 ± 9 nM
- microsomal CLint (in vitro): 197 µL/min/mg

SMILES: CC1(C)c2nc(-c3ccc(F)cc3)c(Nc3ccc(Cl)cc3)n2CCN1C(=O)CN [GNF179]
- fold resistance of parasites bearing PfCARL^Q821H mutations ([6]; cross-resistance of (S)-SW703-resistant clones): about 5 fold
- resistance conferred by PfACT^S242* CRISPR mutant [7]: high-level resistance
- resistance conferred by PfCARL L1073Q (PfCARL L1073Q mutants): did not confer resistance
